Screening data deposited in PubChem by several laboratories.
RAM inhibit = inhibitors of the yeast RAM network, primary screen, dse1pr::URA3 reporter, 5-FOA selection; S. cerevisiae dse1pr::URA3 reporter, 5-FOA growth OD615, 2 d; analog-sensitive cbk1-as2 kinase mutant strain; inhibition, % at 50 µM; 1.8% of 190,000 active; AID 868, 2007;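 active means inhibition above a set limit, 3 SD over mean compound inhibition, cut at about 8.4% in these data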;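 further: 0% = DMSO-only wells with no growth and 100% = 10 µM 1-NA-PP1 full growth; inhibition rescues growth on 5-FOA so higher OD means more RAM inhibition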
Phagocytosis inh = inhibitors of macrophage phagocytosis, primary screen, imaging, J774A.1 cells, IgG beads; inhibition, % at 5 µM; 0.07% of 110,000 active; J774A.1 macrophage IgG-bead phagocytosis;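 active means inhibition above the mean of the plate negative controls plus 5 SD, cut at about 13% in these data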;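 further: phagocytic index as fraction of beads internalized from green versus red external bead signal; plate controls were DMSO negative control for no effect and cytochalasin-D positive control for full effect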
BB579 growth dn = growth inhibitors of yeast BB579 in restrictive medium, primary screen, yeast lifespan-shortening project, S. cerevisiae; OD615, 48 h; inhibition, % at 10 µM; 0.51% of 140,000 active;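 active means inhibition above a set limit, 3 SD over the mean compound inhibition, cut at about 44% in these data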
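controls = amphotericin B 10 µg/mL, positive | assay system = DeaD yeast strain BB579 | schedule = 48 h compound exposure at 30 °C after 4 h preincubation | detection = OD615 turbidity measurement | medium = restrictive CSMM-D medium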
Yeast lifespan up = compounds extending yeast replicative lifespan, primary screen, S. cerevisiae, OD615. S. cerevisiae growth with nicotinamide; deaD strain in restrictive glucose medium. 0.68% of 130,000 active. AID 775, 2007. inhibition of the nicotinamide effect, % at 10 µM;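 active means inhibition above a set limit, placed 3 SD over the median of all compounds, cut at about 26% in these data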;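 further: 0% = nicotinamide-treated wells and 100% = cells grown without nicotinamide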
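Buffer or medium: CSMM-D glucose medium, restrictive; test system: modified budding yeast, DeaD strain; compound: single dose 10 µM compound, 0.25% DMSO; schedule: culture preincubation 4 h, compound exposure 48 h, both 30 °C; detection: optical density (absorbance) at 615 nm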
Starred values were filed as active, the others as inactive; / = no result given; [ ] = dose if it differs, or a comment. Only some compounds are listed: those with a hit (about 2.7% of all), similar ones and a draw of the others.

SMILES	RAM inhibit	Phagocytosis inh	BB579 growth dn	Yeast lifespan up
O=c1c2ccccc2sn1-c1cc(S(=O)(=O)N2CCOCC2)ccc1N1CCOCC1	9.2*	/	-45.9	-2.4
CCCCCC/C(=N/O)c1ccccn1	-1.6	-1.0	99.8*	-19.2
COc1ccc(C(=O)C(CN2CCOCC2)c2ccccc2)cc1F (configuration not stated)	1.7	4.8	-41.5	79.1*
O=C(NCc1nnc(SCc2ccc(F)cc2)n1-c1ccc(F)cc1)C12CC3CC(CC(C3)C1)C2	0.4	10.2	14.9	-2.9
O=C(/C(=C/O)N=Nc1ccc(Cl)cc1)c1ccncc1	0.3	/	-30.6	76.8*
COc1ccc(/C=C/C(=O)c2ccc3c4c(cccc24)CC3)cc1	8.8*	-7.8	-5.6	-2.5
CSc1nnc(C)c(=O)n1COC(=O)c1ccc(S(=O)(=O)N2CCCC2)cc1	0.4	10.7	-17.8	-3.9
C/C(Cn1cnc([N+](=O)[O-])n1)=N/NC(=O)COc1c(Cl)cc(Cl)cc1Cl	1.1	-17.1	-37.9	1.4
O=C(Nc1ccc2c(c1)OCO2)NC1CCN(Cc2ccccc2)CC1	0.6	27.6*[artifact]	-34.4	-1.2
COc1ccccc1OCC(=O)n1cc(C(=O)c2cc(Cl)cc(Cl)c2O)cn1	-1.5	-3.4	45.3*	-8.3
COc1ccc(OC)c(NC(=O)COC(=O)/C=C/c2ccccc2Cl)c1	10.3*	-1.1	-46.5	-0.1
Cc1cc(C)c(S(C)(=O)=O)c(NN)n1	1.1	/	/	/
O=[N+]([O-])c1cccc(N/N=C/c2cc([N+](=O)[O-])ccc2O)c1	2.4	/	/	/
COc1ccc(C2C(C(C)=O)=C(C)N=c3s/c(=C\c4cc(C)n(C)c4C)c(=O)n32)c(OC)c1 (configuration not stated)	8.4*	-1.0	-38.0	-5.7
CCCCN(CC)S(=O)(=O)c1ccc(C(=O)Nc2nnc(-c3cccs3)o2)cc1	8.6*	1.1	-45.3	-12.4
Cc1ccc(Nc2ccc(C(N)=O)cc2[N+](=O)[O-])cc1C	3.5	-8.2	-36.4	-2.6
O=c1c2ccccc2sn1-c1cc(S(=O)(=O)N2CCOCC2)ccc1N1CCCC1	2.7	-0.4	-63.5	-5.6
O=C(CCNC(=O)Cn1ccc2ccccc2c1=O)NCC1CCCC1c1ccccc1 (configuration not stated)	1.7	/	/	/
N/C(Cc1ccc([N+](=O)[O-])cc1)=N\OC(=O)COc1cccc2ccccc12	10.4*	/	-12.4	-6.5
O=C(Nc1nnc(SCC(=O)N2CCOCC2)s1)c1ccccc1Cl	0.9	36.8*[artifact]	-32.1	-10.3
Cn1nnnc1SCCNCC#Cc1ccccc1	1.2	0.2	-14.0	113.9*
CC1=CS(=O)(=O)CC1Sc1nc2ccccc2[nH]1 (configuration not stated)	0.7	0.8	-58.9	68.2*
Cc1ccc(-n2ncc3c(=O)[nH]c(SCC(=O)N4CCN(c5ccccc5)CC4)nc32)cc1	6.9	/	-47.8	/
CNC(=S)N(Cc1cccs1)Cc1cc2cc(OC)ccc2[nH]c1=O	5.5	-4.3	3.5	2.0
COc1ccc(OC)c(S(=O)(=O)NC(C)(C)C)c1	0.7	-1.6	-19.4	-13.7
SMILES	RAM inhibit	Phagocytosis inh	BB579 growth dn	Yeast lifespan up
CCOC(=O)c1c(NC(=O)CSc2nc3ccccc3c(=O)n2-c2ccccc2)sc(C(C)=O)c1C	3.8	/	-52.3	9.5
COc1ccc2[nH]c(=O)c(CN(Cc3cccnc3)C(=O)Nc3ccccc3)cc2c1	2.1	-1.5	-43.4	-20.5
CCN(CC)C(=O)CCSc1nnc(-c2ccco2)o1	0.3	/	/	/
OCc1ccc(O)c2ncccc12	3.4	/	96.2*	-21.1
COC(=O)CSc1nc(C)cc(N2CCOCC2)n1	1.3	/	/	/
O=C(COc1ccc(-c2ccccc2)cc1)N1CCN(C(=O)c2cccs2)CC1	2.4	/	/	/
CCN1CCN(C(=O)c2ccc(CN(c3ccccc3)S(=O)(=O)c3ccccc3)cc2)CC1	0.8	3.0	-25.1	1.0
O=C(Oc1csc(=S)n1C(=O)c1ccccc1)c1ccccc1	-0.2	-1.4	49.0*	1.3
N#Cc1c(SCC(=O)O)nc(N2CCCCC2)c2c1CCCC2	2.4	-1.7	-35.8	3.1
CCc1cc(C(=O)N=Nc2c(O)[nH]c3c(Br)cc(Br)cc23)c2ccccc2n1	5.2	-9.0	-35.3	-5.3
COc1ccccc1OCCCCCc1c(C)n[nH]c1C	1.1	/	-31.3	-10.2
COc1ccccc1NC(=O)Nc1ccc(Cl)c(S(=O)(=O)Nc2ccccc2OC)c1	8.4*	-10.8	-24.5	2.4
C=C(C)CNC(=S)N/N=C/C1=CCC2CC1C2(C)C (configuration not stated)	7.3	-6.1	-25.9	0.7
COC(=O)c1nn(-c2ccccc2)c(Cl)c1/C=N/OCc1ccc(C)cc1	10.2*	/	-38.4	-2.3
CCNC(=S)N/N=C/c1cccc(/C=N/NC(=S)NCC)c1	10.0*	/	/	/
CCCCC(=O)Nc1sc2c(c1C(=O)OCC)CCC(C=O)=C2Cl	9.2*	-0.5	-17.1	-1.1
O=C(/C=C/c1ccc(O)c(O)c1)c1ccc(S(=O)(=O)N2CCCCCC2)cc1	9.4*	-12.7	-31.9	1.2
CCc1nnc(NC(=O)CSc2nc(C3CCCCC3)nc3ccccc23)s1	10.1*	/	-67.2	6.6
COc1ccc(NCc2nc3ccccc3n2CCOc2ccccc2)cc1	0.1	-1.3	22.2	55.8*
CNC(=S)N1N=C(c2ccc(C)cc2)CC1c1ccc(Cl)cc1 (configuration not stated)	3.0	-0.6	-27.4	-18.0
O=C(C1=C[C@H](c2ccc(Br)cc2)C[C@H](OCc2ccc(CO)cc2)O1)N1CCOCC1	4.9	/	/	/
Cc1ccc2nc(SCc3cccc([N+](=O)[O-])c3)nc(C)c2c1	11.0*	0.0	-27.1	3.2
Cc1noc(C)c1COc1cccc(C(=O)OC(C)C#N)c1 (configuration not stated)	0.6	/	/	/
COc1ccc(NC(=O)c2nc3ccccc3s2)cc1	2.3	-2.2	-22.4	-5.6
O=C(NN=C1CCCCCCCCCCC1)c1ccccc1F	4.0	-7.4	-10.4	-3.1
SMILES	RAM inhibit	Phagocytosis inh	BB579 growth dn	Yeast lifespan up
CN1CCN(C(=O)C2=C[C@@H](c3csc4ccccc34)C[C@@H](OCc3ccc(CO)cc3)O2)CC1	0.0	/	/	/
CC1(C(=O)NCCCN2CCOCC2)Oc2cccnc2NC1=O (configuration not stated)	2.7	/	/	/
COc1ccc(N=Cc2nc(-c3ccco3)oc2O)cc1	5.8	/	-34.9	/
O=S(=O)(N/N=C\c1ccc(-c2ccccc2Cl)o1)c1ccccc1	10.1*	/	-43.6	/
COc1ccc(NC(=O)CSc2nnc(-c3ccccc3Cl)n2Cc2ccco2)c(OC)c1	-0.7	-0.3	-16.7	-10.2
O=c1c2ccccc2n(Cc2cccc(F)c2)c(=O)n1C1CCCC1	9.3*	-1.8	-44.7	7.1
Cc1ccc(C2CC(=O)C(C=NCCN3CCN(CC(=O)Nc4cc(C)cc(C)c4)CC3)=C(O)C2)cc1 (configuration not stated)	1.4	/	/	/
